UI data for 13 compounds are collected here from ChEMBL document CHEMBL1154706, “Novel substituted and fused pyrrolizine derivatives: synthesis, anti-inflammatory and ulcerogenecity studies” (Eur J Med Chem, 2010).

This data set relates to Rattus norvegicus. As to the kind of experiment: Gastrointestinal toxicity in albino rat assessed ulcer index at 39.23 […], po. The format is organism-based. The note with it: in vivo. The gist of the method:
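Adult albino rats of both sexes (120–150 g), five per group, fasted 20 h before dosing. Compounds given orally as a suspension in 1% Tween; controls received vehicle. Dosed on three consecutive days with fasting/feeding cycles, then killed on day 4. Stomach opened along the greater curvature and rinsed with saline. Red spots counted and severity scored 0–4. Ulcer index derived from % incidence/10, mean ulcer number and mean severity.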
`O=C(O)CCc1nc(=O)c2c3n(c(C(=O)Nc4ccccc4)c2[nH]1)CCC3` registered a UI of 16.66.
In turn, `O=C(O)/C=C\c1nc(=O)c2c3n(c(C(=O)Nc4ccccc4)c2[nH]1)CCC3` yielded a UI of 17.46.
`Cc1ccc(NC(=O)c2c3[nH]c(/C=C\C(=O)O)nc(=O)c3c3n2CCC3)cc1` returned a UI of 18.3.
Take `O=C(O)CCc1nc(=O)c2c3n(c(C(=O)Nc4ccc(Cl)cc4)c2[nH]1)CCC3`: the UI is recorded as 15.66.
Consider `Cc1ccc(NC(=O)c2c3[nH]c(CCC(=O)O)nc(=O)c3c3n2CCC3)cc1`, for which the UI is 17.91.
`O=C(O)/C=C\c1nc(=O)c2c3n(c(C(=O)Nc4ccc(Cl)cc4)c2[nH]1)CCC3` came in with a UI of 17.09.
As for `Cc1ccc(NC(=O)c2c(NC(=O)C(C)c3cccc(C(=O)c4ccccc4)c3)c(C#N)c3n2CCC3)cc1` (racemic), the UI is 3.6.
On to `Cc1ccc(NC(=O)c2c(NC(=O)C(C)c3ccc(CC(C)C)cc3)c(C#N)c3n2CCC3)cc1` (racemic), for which the UI is 3.2.
On to `CC(C)Cc1ccc(C(C)C(=O)Nc2c(C#N)c3n(c2C(=O)Nc2ccc(Cl)cc2)CCC3)cc1` (racemic), for which the UI came to 0.
As for `CC(C(=O)Nc1c(C#N)c2n(c1C(=O)Nc1ccc(Cl)cc1)CCC2)c1cccc(C(=O)c2ccccc2)c1` (racemic), the UI stood at 3.6.
In the case of `CC(C(=O)Nc1c(C#N)c2n(c1C(=O)Nc1ccccc1)CCC2)c1cccc(C(=O)c2ccccc2)c1` (racemic) it was 0; in that of `CC(C)Cc1ccc(C(C)C(=O)Nc2c(C#N)c3n(c2C(=O)Nc2ccccc2)CCC3)cc1` (racemic), 0; in that of `O=C(c1ccccc1)c1ccc2n1CCC2C(=O)O` (stereo not drawn) [KETOROLAC], 11.6.
